Calls of active or inactive are those of the source.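 The calls were made as follows, unless noted: active = Her2 level under about 52% in both replicate screens, with viability over 70% of control (limit read from the data); inconclusive = Her2 under the limit in one screen only, or viability under 70%; inactive = Her2 level above the set limit.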
Columns and labels:
[1] = Her2 expression decrease, cell viability multiplex – SKBR3 breast tumor cells, AlphaScreen, ATP viability, primary screen (AID 461); details: SKBR3 Her2 protein level, 18-24 h, measured here: SKBR3 viability, ATP luminescence, at 10 µM;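 as to Her2 level: lower value means less Her2 protein in the cells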;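 as to viability: percent of carrier control wells set as 100% viability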
[2] = target: Receptor tyrosine-protein kinase erbB-2 (Homo sapiens) (UniProt P04626); test: as above; details: 18-24 h, at 10 µM, stronger effect = lower value
[3] = reduced viability of SK-BR-3 breast cancer cells – cell-based, 24 h, human, pilot screen (AID 572;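 active = viability at or below 10% of carrier control in both of two separate runs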;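 also: compound exposure lasted between 18 and 24 h rather than exactly 24 h; 100% = carrier-treated control wells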); details: SK-BR-3 viability, CellTiter-Glo luminescence, at 10 µM, stronger effect = lower value
[4] = HUVEC growth inhibition – cell-based, human, primary screen (AID 575;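 active = viability at or below 30% in both replicate assays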;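 also: 100% = median of untreated cell wells with 0.1% DMSO on each plate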); details: HUVEC proliferation, CellTiter-Glo luminescence, 72 h; at 10 µM; stronger effect = lower value
Summary of the method: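 Assay system: primary human umbilical vein endothelial cells / Buffer or medium: endothelial basal medium with 2% FBS plus growth supplements / Compound dosing: one dose, 10 µM final, 0.1% DMSO / Timing: 72 h treatment at 37 °C / Signal: CTG luminescence / Benchmarks: 32 DMSO-only cell-control wells (high), 32 MePR drug-control wells (low) per plate / Plate: collagen-coated 384-well format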

[5] = H69AR cell proliferation blockers – human, duplicate replicates, primary screen (AID 580;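 active = viability at or under a set limit in both replicates, limit being median viability minus 3 SD, cut at about 48% in these data, passing the limit was not always enough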;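 also: 100% = mean luminescence of untreated wells and 0% = no signal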); details: H69AR lung tumor cells viability, ATP luminescence, 72 h; at 10 µM; stronger effect = lower value
[6] = MRP1 drug-resistance reversers in H69AR cells – cell-based, doxorubicin co-treatment, pilot screen (AID 601;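 active = viability loss from added drug above about 55%, and viability with drug at most 40%, in both replicates, limit read from the data, passing the limit was not always enough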); details: CellTiter-Glo, 72 h, at 10 µM; for differential viability (reversal): stronger effect = higher value
[7] = yeast transport mutant growth inhibition pilot in 384-well plates, post-Golgi transport modulator project (AID 636; in the data active = inhibition above about 31%); details: absorbance 615 nm, about 18 h, stronger effect = higher value
[8] = growth suppression of yeast trafficking mutant, preliminary HTS, modulators of trafficking downstream of Golgi apparatus project, 1536-format plate, OD 615 nm (AID 637; in the data active = inhibition above about 30%); details: yeast transport mutant growth, absorbance 615 nm, 18 h; stronger effect = higher value
[9] = H69AR cells + 2 uM doxorubicin, measured here: viability with 2 uM doxorubicin, stronger effect = lower value
[10] = H69AR cells, compound alone cytotoxicity

Sequence of Receptor tyrosine-protein kinase erbB-2 (Homo sapiens) (P04626 whole entry, looked up): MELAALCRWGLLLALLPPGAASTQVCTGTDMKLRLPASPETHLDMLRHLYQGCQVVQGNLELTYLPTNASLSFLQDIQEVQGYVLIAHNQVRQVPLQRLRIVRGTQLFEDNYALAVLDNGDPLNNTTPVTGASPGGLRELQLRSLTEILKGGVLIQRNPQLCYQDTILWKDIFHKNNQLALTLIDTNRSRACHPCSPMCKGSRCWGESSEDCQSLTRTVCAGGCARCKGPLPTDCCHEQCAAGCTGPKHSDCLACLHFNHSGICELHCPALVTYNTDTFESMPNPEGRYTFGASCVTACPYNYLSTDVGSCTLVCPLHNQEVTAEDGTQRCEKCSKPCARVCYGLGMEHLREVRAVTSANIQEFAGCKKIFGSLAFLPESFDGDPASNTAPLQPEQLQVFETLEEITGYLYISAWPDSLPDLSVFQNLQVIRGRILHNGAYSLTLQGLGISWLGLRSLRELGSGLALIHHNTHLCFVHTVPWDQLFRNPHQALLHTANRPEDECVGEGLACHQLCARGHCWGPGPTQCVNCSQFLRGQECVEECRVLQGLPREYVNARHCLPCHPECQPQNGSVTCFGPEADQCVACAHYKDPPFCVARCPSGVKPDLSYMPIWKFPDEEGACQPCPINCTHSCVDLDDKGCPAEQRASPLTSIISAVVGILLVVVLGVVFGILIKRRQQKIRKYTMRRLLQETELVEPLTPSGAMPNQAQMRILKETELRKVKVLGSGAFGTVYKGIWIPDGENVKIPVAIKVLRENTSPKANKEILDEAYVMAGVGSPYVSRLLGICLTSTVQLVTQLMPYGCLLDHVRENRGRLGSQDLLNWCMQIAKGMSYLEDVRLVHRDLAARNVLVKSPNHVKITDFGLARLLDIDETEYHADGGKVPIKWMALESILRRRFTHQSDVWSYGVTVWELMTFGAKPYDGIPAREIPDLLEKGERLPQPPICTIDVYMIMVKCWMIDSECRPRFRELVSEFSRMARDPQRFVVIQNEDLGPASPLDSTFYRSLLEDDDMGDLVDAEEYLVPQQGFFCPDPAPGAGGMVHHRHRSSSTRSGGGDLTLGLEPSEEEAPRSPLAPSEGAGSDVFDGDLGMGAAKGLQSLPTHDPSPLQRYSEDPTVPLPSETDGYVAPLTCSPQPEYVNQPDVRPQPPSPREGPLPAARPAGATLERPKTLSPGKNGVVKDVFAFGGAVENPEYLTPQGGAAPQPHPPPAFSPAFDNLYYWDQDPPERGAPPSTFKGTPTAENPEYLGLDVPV

| SMILES | viability [1] [%] | Her2 level [2] | viability [3] | viability [4] | viability [5] | differential viability (reversal) ([6]; H69AR cells + 2 uM doxorubicin) | viability [6, 9] [%] | viability [6, 10] [%] | inhibition [7] | inhibition [8] |
| --- | --- | --- | --- | --- | --- | --- | --- | --- | --- | --- |
| O=C(Nc1ccc2c(c1)OCO2)c1cc2ncc(Br)cn2n1 | 101 | 104% (inactive) | 101% (inactive) | 84.8% (inactive) | 86.8% (inactive) | -17.3% (inactive) | 104 | 86.8 | -4.67% (inactive) | -0.16% (inactive) |
| CSc1nnc(-c2ccc(NC(=O)CCc3ccccc3)cc2)n1C | 91.5 | 82.5% (inactive) | 91.5% (inactive) | 111% (inactive) | 87% (inactive) | -2.53% (inactive) | 89.5 | 87 | -4.59% (inactive) | 3.11% (inactive) |
| O=C(c1ccc2c(c1)OCCO2)C1CCN(C(=O)c2ccc(F)cc2)CC1 | 102 | 111% (inactive) | 102% (inactive) | 93.7% (inactive) | 83.8% (inactive) | -16.2% (inactive) | 99.9 | 83.8 | -6.35% (inactive) | -3.11% (inactive) |
| COc1cc(C(=O)Nc2ccc3c(c2)C(=O)N(CCC(=O)O)C3=O)cc(OC)c1OC | 97.5 | 83% (inactive) | 97.5% (inactive) | 98% (inactive) | 106% (inactive) | 5.66% (inactive) | 100 | 106 | -3.42% (inactive) | -2.86% (inactive) |
| O=C1CC(N2CCC(C(=O)N3CCCCC3)CC2)C(=O)N1 (stereo not given) | 110 | 91.5% (inactive) | 110% (inactive) | 94.4% (inactive) | 96.9% (inactive) | 10% (inactive) | 86.8 | 96.9 | -2.63% (inactive) | 3.71% (inactive) |
| CCOc1ccc(-c2nnn(CC(=O)N3CCN(c4ccc(F)cc4)CC3)n2)cc1OCC | 111 | 102% (inactive) | 111% (inactive) | 76% (inactive) | 81.9% (inactive) | -10.1% (inactive) | 92 | 81.9 | -2.93% (inactive) | -0.33% (inactive) |
| CCc1nnc(NC(=O)CN2CCN(c3ccccc3OC)CC2)s1 | 99.5 | 89% (inactive) | 99.5% (inactive) | 64.9% (inactive) | 50.7% (inactive) | 25.5% (inactive) | 25.2 | 50.7 | -0.39% (inactive) | -5.56% (inactive) |
| COc1ccc(N2C(=O)CC(NC3CC3)C2=O)cc1 (stereo not given) | 100 | 89.5% (inactive) | 100% (inactive) | 94.7% (inactive) | 91.2% (inactive) | 0.64% (inactive) | 90.5 | 91.2 | -3.82% (inactive) | -6% (inactive) |
| Cc1cc2c(=O)n(CC(=O)N3CCN(c4ccccc4)CC3)cnc2s1 | 92 | 78% (inactive) | 92% (inactive) | 100% (inactive) | 96.5% (inactive) | 8.25% (inactive) | 88.2 | 96.5 | -2.11% (inactive) | 0.18% (inactive) |
| Cc1nc2ncnn2c(Nc2ccc3c(c2)OCCO3)c1C | 91 | 110% (inactive) | 91% (inactive) | 106% (inactive) | 73.7% (inactive) | -23.6% (inactive) | 97.3 | 73.7 | 2.8% (inactive) | 26.1% (inactive) |
| COC(=O)C1=CN(C(C)C)C=C(C(=O)OC)C1c1cc2c(cc1Br)OCO2 | 92.5 | 87.5% (inactive) | 92.5% (inactive) | 74% (inactive) | 85.4% (inactive) | 9.5% (inactive) | 75.9 | 85.4 | -1.47% (inactive) | -4.29% (inactive) |
| Cc1cccn2c(=O)c3cc(C(=O)N4CCCc5ccccc54)n(C)c3nc12 | 86.5 | 80% (inactive) | 86.5% (inactive) | 97.2% (inactive) | 90.2% (inactive) | 1.01% (inactive) | 89.2 | 90.2 | -1.89% (inactive) | -5.08% (inactive) |
| O=C(NCC(F)(F)F)N1CCOCC1 | 96 | 85.5% (inactive) | 96% (inactive) | 89.5% (inactive) | 100% (inactive) | 8.42% (inactive) | 91.8 | 100 | -6.71% (inactive) | -6.19% (inactive) |
| Cc1ccc(-n2c(=O)[nH]c3c(C(N)=O)nc(CC(C)C)nc32)cc1 | 105 | 106% (inactive) | 105% (inactive) | 89% (inactive) | 72.6% (inactive) | -18.6% (inactive) | 91.2 | 72.6 | -2.76% (inactive) | 5.57% (inactive) |
| Cc1ccc2[nH]cc(C(=O)CN3CCC4(CC3)OCCO4)c2c1 | 106 | 90% (inactive) | 106% (inactive) | 104% (inactive) | 92.2% (inactive) | 1.75% (inactive) | 90.5 | 92.2 | -4.13% (inactive) | -1.48% (inactive) |
| COc1ccc(S(=O)(=O)N2CN(Cc3ccco3)c3nc4ccccc4nc32)cc1 | 101 | 84.5% (inactive) | 101% (inactive) | 99.2% (inactive) | 102% (inactive) | 7.69% (inactive) | 94.2 | 102 | 1.82% (inactive) | 1.11% (inactive) |
| O=C(OCCCCN1C(=O)c2ccccc2C1=O)c1n[nH]c2ccccc12 | 92.5 | 86% (inactive) | 92.5% (inactive) | 76.4% (inactive) | 101% (inactive) | 6.39% (inactive) | 94.9 | 101 | -7.67% (inactive) | 4.29% (inactive) |
| O=C(c1ccccc1)c1ccc(N2CCOCC2)c(NC(=O)c2ccco2)c1 | 82.5 | 78.5% (inactive) | 82.5% (inactive) | 81.1% (inactive) | 87.3% (inactive) | 15.7% (inactive) | 71.6 | 87.3 | -3.16% (inactive) | 2.86% (inactive) |
| CCOc1ccc2[nH]c(=O)c(CN(Cc3ccccc3)C(=O)N3CCCC3)cc2c1 | 100 | 77% (inactive) | 100% (inactive) | 78.4% (inactive) | 82.1% (inactive) | 1.97% (inactive) | 80.1 | 82.1 | -2.5% (inactive) | -1.9% (inactive) |
| CCOC(=O)c1ccc(NC(=O)NC(C)C2CCCO2)cc1 (stereo not given) | 97.5 | 96.5% (inactive) | 97.5% (inactive) | 108% (inactive) | 95.6% (inactive) | 5.2% (inactive) | 90.4 | 95.6 | -1.32% (inactive) | -7.94% (inactive) |
| Cc1nn(-c2ccc(F)cc2)c2nc(N)c(C#N)c(-c3cccs3)c12 | 80.5 | 75.5% (inactive) | 80.5% (inactive) | 85.4% (inactive) | 86.2% (inactive) | 4.98% (inactive) | 81.3 | 86.2 | -0.79% (inactive) | 3.44% (inactive) |
| CC(Oc1ccccc1)C(=O)NC1CCN(Cc2ccccc2)CC1 (stereo not given) | 93 | 83% (inactive) | 93% (inactive) | 90.7% (inactive) | 93.5% (inactive) | 7.39% (inactive) | 86.1 | 93.5 | -5.6% (inactive) | 3.65% (inactive) |
| Cc1ccc2nc(NCCCN3CCOCC3)c(C=NCCCN3CCOCC3)c(=O)n2c1 | 102 | 84% (inactive) | 102% (inactive) | 99.1% (inactive) | 81.9% (inactive) | -4.68% (inactive) | 86.6 | 81.9 | -0.39% (inactive) | -12% (inactive) |
| COCCNS(=O)(=O)c1cc(F)ccc1OC | 90 | 99.5% (inactive) | 90% (inactive) | 95.1% (inactive) | 103% (inactive) | 5.13% (inactive) | 97.6 | 103 | -4.32% (inactive) | -5.74% (inactive) |
| CCCS(=O)(=O)Nc1c(C(=O)O)[nH]c2ccccc12 | 94.5 | 93% (inactive) | 94.5% (inactive) | 83.9% (inactive) | 94.5% (inactive) | -11.1% (inactive) | 106 | 94.5 | -5.13% (inactive) | -12.8% (inactive) |
| CC(=O)c1cccc(S(=O)(=O)NCC(c2ccco2)N2CCCCC2)c1 (stereo not given) | 101 | 80% (inactive) | 101% (inactive) | 96% (inactive) | 99.4% (inactive) | 11.9% (inactive) | 87.5 | 99.4 | -0.91% (inactive) | -7.3% (inactive) |
| CC12CCC(C(=O)N3CCCCC3)(CC1=O)C2(C)C (stereo not given) | 97.5 | 102% (inactive) | 97.5% (inactive) | 96.3% (inactive) | 97.8% (inactive) | 0.59% (inactive) | 97.2 | 97.8 | -3.08% (inactive) | -0.83% (inactive) |

Source: PubChem BioAssay
